Measured values: ChEMBL document CHEMBL3526063, “Metabolism and pharmacokinetics of JM6 in mice: JM6 is not a prodrug for Ro-61-8048” (Drug Metab Dispos, 2012)
pIC50: −log10 of the molar value.

Assays:
[1] = Half life in C57BL/6N mouse at 5 mg/kg, iv administered as single dose by LC-MS/MS analysis; type: ADME, organism-based; parameters: dose 5 mg/kg, route intravenous; settings: in vivo
Outline: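 Single intravenous bolus of 5 mg/kg to male C57BL/6N mice, given as a filtered 1 mg/mL solution in DMSO:PEG400:water 10:50:40 (v/v). Plasma was extracted in acidified acetonitrile with diclofenac as internal standard and analysed by UPLC-MS/MS. Non-compartmental analysis used mean concentrations (n=3 per time point), with C0 back-extrapolated from the first two samples. AUCinf = AUClast + Ct/kel.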

[2] = Oral bioavailability in C57BL/6N mouse at 0.05 mg/kg administered via gavage by LC-MS/MS analysis; type: ADME, organism-based; settings: in vivo
Outline: (§1)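 Male C57BL/6N mice dosed by oral gavage (10 mL/kg) as fine suspensions in 10% hydroxypropyl-β-cyclodextrin in 50 mM phosphate buffer pH 7; dose formulations verified by LC-MS/MS. Plasma analysed by LC-MS/MS; composite non-compartmental parameters from mean concentrations (n=3 per time point), C0 set to zero. %F = dose-normalised po AUCinf over dose-normalised iv AUCinf, only within linear range.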

[3] = Plasma clearance in C57BL/6N mouse at 5 mg/kg, iv administered as single dose by LC-MS/MS analysis; type: ADME, organism-based; parameters: dose 5 mg/kg, route intravenous
Outline: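 Male C57BL/6N mice given 5 mg/kg iv bolus as 1 mg/mL filtered solution in DMSO:PEG400:water 10:50:40. Plasma extracted with acidified acetonitrile (diclofenac IS), analysed by LC-MS/MS. Composite non-compartmental parameters from mean concentrations (n=3 per time point); C0 back-extrapolated from first two points; kel from at least last three concentrations.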

Mus musculus [4] = assay: Dose normalised Cmax in C57BL/6N mouse at 0.05 mg/kg, po administered via gavage by LC-MS/MS analysis; type: ADME, organism-based; parameters: dose 0.05 mg/kg, route oral; settings: in vivo
Outline: (§2)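 Male C57BL/6N mice were dosed by oral gavage at 10 mL/kg with a fine suspension in 10% hydroxypropyl-β-cyclodextrin in 50 mM phosphate buffer, pH 7. Plasma was taken at non-serial time points (n=3 per time point), extracted with 0.1% formic acid in acetonitrile containing diclofenac as internal standard, and quantified by UPLC-MS/MS. Composite non-compartmental parameters came from mean concentrations; AUClast by linear trapezoid, kel from at least three terminal points.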

[5] = target: Kynurenine 3-monooxygenase (Rattus norvegicus, UniProt O88867); assay: Inhibition of Wistar rat KMO assessed as 3-hydroxykynurenine formation preincubated for 5 mins using 100 uM kynurenine as substrate by LC-MS/MS analysis in presence of 3 mg/ml plasma protein
Outline: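 KMO from Wistar rat liver (0.3 mg protein/ml) preincubated 5 min at 25°C with compound plus 3 mg/mL plasma protein in 100 mM potassium phosphate pH 7.4, 200 µM NADPH, G6PDH regenerating system. Started with 100 µM kynurenine, 40 min, stopped with TCA; 3-hydroxykynurenine by LC-MS/MS. 8-point 3-fold dilutions; triplicates, ≥2 runs.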

[6] = Half life in C57BL/6N mouse at 0.05 mg/kg, po administered via gavage by LC-MS/MS analysis; type: ADME, organism-based; parameters: dose 0.05 mg/kg, route oral; settings: in vivo; outline: as §2
[7] = Plasma protein binding in rat at 5 and 20 uM for 6 hrs by LC-MS/MS analysis; type: ADME, cell-free; settings: read-out: PPB
Outline: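 Equilibrium dialysis: plasma fortified in triplicate (5 and 20 µM rat and mouse; 10 µM human) on donor side, PBS on receiver side; 37°C, 200 rpm, 6 h; both sides by LC-MS/MS.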

[8] = AUC(infinity) in C57BL/6N mouse at 0.05 mg/kg, po administered via gavage by LC-MS/MS analysis; type: ADME, organism-based; parameters: time infinity, dose 0.05 mg/kg, route oral; settings: plasma; outline: as §2
[9] = target: T1, Kynurenine 3-monooxygenase (Homo sapiens, UniProt O15229); assay: Inhibition of human KMO assessed as 3-hydroxykynurenine formation preincubated for 5 mins using 100 uM kynurenine as substrate by LC-MS/MS analysis in presence of 3 mg/ml plasma protein
Outline: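 Liver mitochondrial KMO (mouse C57 BL/6J or human), 0.3 mg protein/mL in 100 mM potassium phosphate pH 7.4, 200 µM NADPH, NADPH-regenerating system, plus 3 mg/mL plasma protein. Compound pre-incubated 5 min at 25°C; 100 µM kynurenine started reaction for 40 min (mouse) or 60 min (human); TCA stop; 3-hydroxykynurenine by LC-MS/MS. IC50 from 8-point 3-fold series, triplicates, n≥2.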

Mus musculus [10] = assay: Dose normalised AUC in C57BL/6N mouse at 0.05 mg/kg, po administered via gavage by LC-MS/MS analysis; type: ADME, organism-based; parameters: dose 0.05 mg/kg, route oral; settings: in vivo; outline: as §2
[11] = Cmax in mouse at 10 mg/kg, po; type: ADME, organism-based; parameters: dose 10 mg/kg, route oral; settings: in vivo
Liver [12] = assay: Metabolic stability in mouse liver microsomes assessed as intrinsic clearance at 1 uM after 5 to 40 mins by LC-MS/MS analysis
[13] = target: T1, Kynurenine 3-monooxygenase; assay: Inhibition of KMO (unknown origin)
Liver [14] = assay: Metabolic stability in mouse liver microsomes assessed as half life at 1 uM after 5 to 40 mins by LC-MS/MS analysis
Mus musculus [15] = assay: AUC(infinity) in C57BL/6N mouse at 10 mg/kg, po administered via gavage containing <0.4% Ro-61-8048 by LC-MS/MS analysis; type: ADME, organism-based, Plasma; parameters: time infinity, dose 10 mg/kg, route oral; settings: in vivo; outline: as §2
Mus musculus [16] = assay: Cmax in C57BL/6N mouse at 10 mg/kg, po administered via gavage containing <0.4% Ro-61-8048 by LC-MS/MS analysis; type: ADME, organism-based; parameters: dose 10 mg/kg, route oral; settings: in vivo; outline: as §2
[17] = Plasma clearance in C57BL/6N mouse at 5 mg/kg, iv administered as single dose containing <0.4% Ro-61-8048 by LC-MS/MS analysis; type: ADME, organism-based; parameters: dose 5 mg/kg, route intravenous
Outline: (§3)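 Male C57BL/6N mice given 5 mg/kg iv bolus (1 mg/mL, DMSO:PEG400:water 10:50:40, filtered); dosed material carried Ro-61-8048 as impurity, which was also quantified in plasma. LC-MS/MS after acetonitrile/formic acid extraction; composite non-compartmental analysis of mean concentrations (n=3 per time point), C0 back-extrapolated, kel from ≥3 terminal points.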

Mus musculus [18] = assay: Dose normalised AUC in C57BL/6N mouse at 10 mg/kg, po administered via gavage containing <0.4% Ro-61-8048 by LC-MS/MS analysis; type: ADME, organism-based; parameters: dose 10 mg/kg, route oral; settings: in vivo; outline: as §2
[19] = Volume of distribution at steady state in C57BL/6N mouse at 5 mg/kg, iv administered as single dose containing <0.4% Ro-61-8048 by LC-MS/MS analysis; type: ADME, organism-based; parameters: dose 5 mg/kg, route intravenous; settings: in vivo, read-out: Vdss; outline: as §3
Mus musculus [20] = assay: Tmax in C57BL/6N mouse at 10 mg/kg, po administered via gavage containing <0.4% Ro-61-8048 by LC-MS/MS analysis; type: ADME, organism-based; parameters: dose 10 mg/kg, route oral; settings: in vivo; outline: as §1

T1 sequence (O15229 whole entry): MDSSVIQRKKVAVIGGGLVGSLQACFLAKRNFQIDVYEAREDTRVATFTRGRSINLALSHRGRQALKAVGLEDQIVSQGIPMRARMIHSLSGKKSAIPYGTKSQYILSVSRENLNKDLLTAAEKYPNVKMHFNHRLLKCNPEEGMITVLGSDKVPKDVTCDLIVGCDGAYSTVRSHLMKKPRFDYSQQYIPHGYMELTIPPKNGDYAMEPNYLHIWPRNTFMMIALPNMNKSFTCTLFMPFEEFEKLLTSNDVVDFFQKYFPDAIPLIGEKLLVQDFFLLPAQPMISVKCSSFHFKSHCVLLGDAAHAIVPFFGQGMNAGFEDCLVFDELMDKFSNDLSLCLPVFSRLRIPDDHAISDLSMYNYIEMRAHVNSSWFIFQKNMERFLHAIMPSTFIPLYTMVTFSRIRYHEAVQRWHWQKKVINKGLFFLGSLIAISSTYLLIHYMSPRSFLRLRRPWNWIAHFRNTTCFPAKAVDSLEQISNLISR
Chain of Kynurenine 3-monooxygenase (Rattus norvegicus, UniProt O88867) (O88867 whole entry): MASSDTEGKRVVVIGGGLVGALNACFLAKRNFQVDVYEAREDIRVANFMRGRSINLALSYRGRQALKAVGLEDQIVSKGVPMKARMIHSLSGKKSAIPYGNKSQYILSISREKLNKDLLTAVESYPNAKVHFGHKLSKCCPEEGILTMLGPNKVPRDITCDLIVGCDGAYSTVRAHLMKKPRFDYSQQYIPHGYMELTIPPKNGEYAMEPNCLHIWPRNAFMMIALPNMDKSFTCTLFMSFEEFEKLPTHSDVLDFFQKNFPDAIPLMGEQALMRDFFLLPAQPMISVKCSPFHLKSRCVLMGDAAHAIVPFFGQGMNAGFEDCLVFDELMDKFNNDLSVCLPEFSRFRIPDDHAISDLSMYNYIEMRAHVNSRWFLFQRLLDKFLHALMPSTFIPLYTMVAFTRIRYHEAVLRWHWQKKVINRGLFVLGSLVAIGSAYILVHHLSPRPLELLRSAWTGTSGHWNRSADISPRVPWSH

| half-life [1] | bioavailability [2] | clearance [3] | Cmax/dose (Mus musculus [4]) | pIC50 [5] | half-life [6] | fraction unbound at 6 h [7] | AUC(0-inf) [8] | pIC50 [9] | AUC/dose (Mus musculus [10]) | Cmax [11] | CLH (Liver [12]) | pIC50 [13] | t1/2 (Liver [14]) | AUC (Mus musculus [15]) | Cmax (Mus musculus [16]) | clearance [17] | AUC/dose (Mus musculus [18]) | Vd [19] | Tmax (Mus musculus [20]) | Compound |
| --- | --- | --- | --- | --- | --- | --- | --- | --- | --- | --- | --- | --- | --- | --- | --- | --- | --- | --- | --- | --- |
| 6.5 h | 70% | 0.3 mL/min/kg | 11000 nM | 5.10 | 5.2 h | < 0.01 | 4.5 µM·h | < 4.52 | 90000 nM·kg·h/mg | – | – | – | – | – | – | – | – | – | – | COc1ccc(S(=O)(=O)Nc2nc(-c3cccc([N+](=O)[O-])c3)cs2)cc1OC |
| – | – | – | – | – | – | – | – | – | – | 1100 nM | 220 µL/min/mg | 5.40 | 0.2 h | 1.1 µM·h | 100 nM | 31.7 mL/min/kg | 110 nM·kg·h/mg | 0.37 L/kg | 0.5 h | COc1ccc(S(=O)(=O)Nc2nc(-c3cccc([N+](=O)[O-])c3)c(CN3CCCCC3)s2)cc1OC |
